Dynein transport = inhibitors of GR-EGFP nuclear translocation, primary screen, dynein cargo transport inhibitor project, imaging, high-content, 3617.4 mouse cells; test concentration mostly 20 µM; stimulated with dexamethasone, 1 µM; stronger effect = lower value; z-score, hits read low; actives 0.47% (n = 220,000); AID 1381, 2008;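 active = plate z-score of nuclear minus cytoplasmic receptor signal below a set negative limit, without overly bright fluorescence or cell loss, cut at about -3.5 in these data, passing the limit was not always enough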;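 note: z-score of nuclear minus cytoplasmic ring GR-EGFP intensity difference per well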
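Buffer or medium: tetracycline-free induction medium containing charcoal-stripped FBS / Reagent: dexamethasone agonist, 1.0 µM final, for 30 min / Technique: automated 10x imaging of fixed Hoechst-stained cells / Times: induction 48 h, compound 1 h, agonist 30 min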
UPR XBP1 act = activators of adaptive XBP1 UPR arm, primary screen, cell-based, CHO-XBP1 luciferase reporter, luminescence, uHTS; AID 463104, 2010; activation, % at 20 µM; IRE1-XBP1 UPR activation; percent of tunicamycin response, DMSO as zero; actives 0.33% (n = 330,000);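 active = versus positive control, 20 µM dose yields 30% or more activation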;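 note: 100% = tunicamycin at 10 µg/mL and 0% = DMSO only wells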
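Signal: luciferase luminescence; Assay system: CHO-XBP1 luciferase reporter cells; Amount: one thousand reporter cells per well; Dosing: 20 µM single concentration, DMSO 1%; Benchmarks: high control tunicamycin 10 µg/mL final, low control DMSO vehicle only; Schedule: 6 h compound exposure at 37 °C, 5% CO2; Evaluation: percent activation relative to tunicamycin reference.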
Beta2AR agonist = beta2AR agonists driving receptor internalization, primary screen, cell-based, FAP fluorogen, flow cytometry; actives 0.43% (n = 340,000); Beta-2 adrenergic receptor (Homo sapiens), P07550; response, % (no concentration beside the values); Am2.2-beta2AR cells;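 active = response above a set limit, near 3 SD of response in nonfluorescent compounds, cut at about 42% in these data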
p-CIP stab down = p/CIP-EGFP fusion destabilizers, primary screen, fluorescence, F442A cells; Q05BA5; decrease of EGFP signal, % at 10 µM; AID 1984, 2009; 16 h; actives 0.01% (n = 290,000);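 active = EGFP signal decrease of at least 30% at 10 µM or well 3 SD below plate mean, unless failing retest; inactive = the rest, including hits failing retest or dose response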
Target sequence (Q05BA5 1-1403): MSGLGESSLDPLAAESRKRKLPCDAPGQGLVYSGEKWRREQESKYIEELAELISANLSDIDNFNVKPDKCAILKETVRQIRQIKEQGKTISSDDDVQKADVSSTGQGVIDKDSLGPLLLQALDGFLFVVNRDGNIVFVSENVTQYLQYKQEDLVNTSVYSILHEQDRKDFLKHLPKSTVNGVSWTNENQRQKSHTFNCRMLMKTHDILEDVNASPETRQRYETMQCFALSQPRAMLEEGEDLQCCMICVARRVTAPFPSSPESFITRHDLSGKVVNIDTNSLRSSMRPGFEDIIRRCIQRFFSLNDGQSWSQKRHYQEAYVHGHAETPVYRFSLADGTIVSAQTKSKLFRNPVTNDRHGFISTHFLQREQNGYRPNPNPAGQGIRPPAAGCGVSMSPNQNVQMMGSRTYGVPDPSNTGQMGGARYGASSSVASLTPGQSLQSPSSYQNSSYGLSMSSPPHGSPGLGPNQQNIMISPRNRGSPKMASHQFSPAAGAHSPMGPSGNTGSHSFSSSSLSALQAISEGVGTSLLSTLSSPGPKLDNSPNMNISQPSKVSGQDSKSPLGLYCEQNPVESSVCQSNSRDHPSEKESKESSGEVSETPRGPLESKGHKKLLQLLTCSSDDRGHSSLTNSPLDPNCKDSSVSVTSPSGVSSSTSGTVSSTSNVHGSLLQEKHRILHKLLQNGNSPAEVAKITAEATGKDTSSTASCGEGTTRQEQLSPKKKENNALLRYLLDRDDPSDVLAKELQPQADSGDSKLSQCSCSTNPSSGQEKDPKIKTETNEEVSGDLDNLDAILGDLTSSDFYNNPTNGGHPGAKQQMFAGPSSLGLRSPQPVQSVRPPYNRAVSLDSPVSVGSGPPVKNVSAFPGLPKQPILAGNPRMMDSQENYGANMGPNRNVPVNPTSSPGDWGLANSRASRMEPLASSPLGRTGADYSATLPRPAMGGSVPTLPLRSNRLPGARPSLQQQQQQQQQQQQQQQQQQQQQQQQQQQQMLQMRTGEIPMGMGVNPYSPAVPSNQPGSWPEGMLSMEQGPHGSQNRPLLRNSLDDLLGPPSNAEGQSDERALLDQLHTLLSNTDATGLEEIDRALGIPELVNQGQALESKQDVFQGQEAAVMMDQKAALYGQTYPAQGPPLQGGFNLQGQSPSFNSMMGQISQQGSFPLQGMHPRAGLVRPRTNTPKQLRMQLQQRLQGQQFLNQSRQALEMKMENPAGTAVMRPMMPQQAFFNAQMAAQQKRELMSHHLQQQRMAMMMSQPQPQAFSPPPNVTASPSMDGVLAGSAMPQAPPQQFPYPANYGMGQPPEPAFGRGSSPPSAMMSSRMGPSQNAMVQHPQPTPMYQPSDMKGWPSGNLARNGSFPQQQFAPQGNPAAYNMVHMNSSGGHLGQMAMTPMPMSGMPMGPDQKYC
UPR CHOP act = activators of apoptotic CHOP UPR arm, primary screen, cell-based, CHO-CHOP luciferase reporter, luminescence, uHTS; AID 449763, 2010; activation, % at 10 µM; actives 0.34% (n = 330,000); UPR activation; percent of tunicamycin response over DMSO baseline;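 active = at 10 µM dose, activation of 40% or more, normalized to positive control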;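 note: 100% = tunicamycin at 10 µg/mL and 0% = DMSO alone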
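Dosing – one dose, 10 µM in 0.5% DMSO · System – CHO-CHOP cells, stable luciferase reporter of PERK-eIF2a-CHOP signalling · Input – 500 cells/well · Control set – tunicamycin 10 µg/mL final as positive, DMSO-only wells as negative · Timing – 6 h compound treatment, 37 °C · Measure – % activation vs tunicamycin · Technique – luminescence read with Steady-Glo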
CHOP inh = inhibitors of CHOP promoter induction, primary screen, cell-based, unfolded protein response, luciferase reporter; CHO-K1 CHOP-promoter luciferase, tunicamycin-induced, 15-18 h; inhibition, % at 10 µM; actives 3.8% (n = 220,000);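 active = compounds that reduced the stress-induced luciferase reporter signal by more than about 70% of percent inhibition, limit read from the data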;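 note: 0% = tunicamycin plus vehicle and 100% = wells without tunicamycin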
CHOP inh conf = retest of CHOP induction inhibitors, confirmation, cell-based; CHO-CHOP promoter luciferase reporter, tunicamycin-induced, luminescence; AID 504437, 2011; actives 45% (n = 2,100); shares compounds with CHOP inh; inhibition, % at 10 µM;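 active = mean of three repeat readings of reporter signal inhibition above a set limit, cut at about 70% in these data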;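 note: 0% = tunicamycin plus vehicle and 100% = wells lacking tunicamycin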
The depositor's hits bear a star; nt = not tested or not shown. Shown is part of a subset that was picked to be rich in hits.

SMILES	Dynein transport	UPR XBP1 act	Beta2AR agonist	p-CIP stab down	UPR CHOP act	CHOP inh	CHOP inh conf
COc1ccc2c(c1)c1ncn(CCN3CCCC3)c(=O)c1n2C	0.92	4	-4	-8	-2	101*	18
O=C(Nc1ccccn1)c1cc(-c2cccnc2)nc2ccc(Br)cc12	2.6	-2	-11	4	1	103*	-15
O=Nc1ccc2oc(=O)ccc2c1	nt	nt	nt	nt	nt	0	nt
Cc1cc(/C=N/n2cnnc2)c(C)n1-c1ccc(OCc2ccc(Cl)cc2Cl)cc1	0.96	-6	18	-21	-3	108*	114*
O=C(c1ccco1)N1CCN(C(=O)C2CC(c3ccccc3F)=NO2)CC1 (stereo unspecified)	nt	-1	-10	-10	1	nt	nt
Cc1nc(NC(=O)/C=C/c2ccccc2)sc1C(=O)N(C)C	0.2	0	0	-2	3	-10	nt
Cc1ccc(-c2[nH]ncc2/C=N/n2c(COc3ccccc3C)nc3ccccc3c2=O)cc1	0.87	20	9	-4	23	100*	4
O=C(Cn1c(C(F)(F)F)nc2ccccc21)N=Nc1c(O)[nH]c2ccc(Br)cc12	0.3	21	-5	14	0	106*	116*
COc1ccc(/C=C2\SC(=N)N(c3ccc(F)cc3)C2=O)cc1OC	2.6	5	5	-4	-1	102*	-73
Cc1ccc(C2CN(C)C3(C(=O)Nc4ccccc43)C23COc2ccccc2C3=O)cc1 (stereo unspecified)	-0.19	1	10	-1	-2	107*	88*
COc1cc(S(=O)(=O)N2CCOCC2)cc(C(=O)NCC(c2cccs2)N2CCOCC2)c1OC (stereo unspecified)	nt	-2	-4	nt	0	nt	nt
O=S(=O)(c1ccc(NC(=S)Nc2ccccc2)cc1)N1CCOCC1	-0.62	-4	11	-2	1	13	nt
CC(c1ccccc1F)n1cc(C(=O)NCCCc2nc3ccccc3[nH]2)nn1 (stereo unspecified)	0.28	-4	-2	-13	0	97*	20
CC(C)Cn1c(=O)c2ccccc2n2c(SCC(=O)N3c4ccccc4CC3C)nnc12 (stereo unspecified)	0.47	-3	-8	-5	3	98*	85*
Cc1ccc(C)c(NC(=O)Cn2nnc(-c3ccc(N4CCOCC4)cc3)n2)c1	0.28	-1	1	-34	1	-3	nt
O=C(COC(=O)c1cccs1)NC1CCCC1	nt	4	0	-20	2	nt	nt
CCCC(NCC(O)COc1ccc(-c2ccccc2)cc1)c1ccccc1 (stereo unspecified)	1.4	24	21	16	8	103*	125*
O=C(N/N=C1\CCc2ccccc21)c1ccc(O)cc1	0.69	-3	1	-8	3	5	nt
O=C(CSc1ncnc2[nH]ncc12)Nc1nc(-c2ccc(F)c(F)c2)cs1	-1.7	8	13	-7	1	99*	116*
COC(=O)c1cc2sc(Cl)cc2n1CC(=O)Nc1cccc(SC)c1	2.6	-1	24	8	0	99*	-3
CCOC(=O)c1sc(NC(=S)NC(=O)CC(C)C)cc1C	-0.95	4	4	-2	1	107*	20
Nc1nnc(Cc2ccc(Cl)cc2Cl)s1	-0.9	-1	-3	3	2	8	nt
CCCNc1nc2c(c(=O)n(C)c(=O)n2C)n1CCc1ccccc1	0.33	-2	-9	-9	0	4	nt
O=c1oc2ccccc2cc1-c1cn2cccnc2n1	-0.75	-3	-6	-8	-3	23	nt
CC(C)(C)c1ccc(OCCNC(=S)Nc2ccccc2)cc1	-0.19	2	-9	-21	0	104*	72*
